Measurements of several laboratories.
Each line is one published result; the experiments were not run side by side.
Target: Tyrosine-protein kinase BTK (BTK, Homo sapiens, UniProt Q06187)

| Compound | assay | setting | measurement | value |
| --- | --- | --- | --- | --- |
| Cn1cncc1[C@@](O)(COc1ccc(C#N)cc1-c1ccc(OC(F)(F)F)cc1)c1ccc(C#N)cc1 | cell-free assay, competition with immobilised ligand | 1 µM | remaining binding | 82% |
| CC(C)(C)c1cc(C=C(C#N)C#N)cc(Br)c1O | enzyme activity, inhibitor | 0.5 µM | remaining activity | 101% |
| Cc1nn(C)cc1-c1nc2c(N3CCN(Cc4ccc(Cl)cc4)CC3)c(Cl)cnc2[nH]1 | binding, competition with immobilised ligand | 1 µM | remaining binding | 100% |
| C#Cc1n[nH]c2c(-c3cn(C(C)c4ccccn4)c(=O)[nH]c3=O)cc(F)cc12 (centres unmarked) | enzyme activity, inhibitor | 1 µM | inhibition | 1.7% |
| COc1ncccc1-c1cnn2ccc(N3CCN(C(=O)OC(C)C)CC3)nc12 | binding, competition with immobilised ligand | 1 µM | remaining binding | 68% |
| Nc1ncc(-c2nc(N3CCOCC3)nc(N3CCOCC3)n2)c(C(F)F)n1 | binding, competition with immobilised ligand | 10 µM | remaining binding | 26% |
| O=c1[nH]c2ccccc2n1C1CCN(Cc2ccc(-c3[nH]c4cc5ncnc5cc4nc3-c3ccccc3)cc2)CC1 | cell-free assay | 0.5 µM | remaining signal | 98.4% |
| N#CC1(c2ccccn2)CCN(Cc2cc(C(=O)O)c(=O)n3ccccc23)CC1 | cell-free assay, competition with immobilised ligand | 1 µM | remaining binding | 100% |
